Columns and labels:
Leishmania amazonensis [1] = experiment: Antileishmanial activity against GFP tagged Leishmania amazonensis Josefa amastigote infected mouse peritoneal macrophages at 50 uM after 72 hrs; assay type: functional
How it was run: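 GFP L. amazonensis (Josefa)-infected mouse peritoneal macrophages (10⁶ cells, 5 × 10⁶ promastigotes, 4 h at 37 °C), washed, exposed to compound for 72 h in 1% DMSO. Monolayer fluorescence measured. Percent inhibition scaled between untreated infected cells and uninfected macrophages. Vehicle control was 1% DMSO. Triplicate means with SD.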

Leishmania amazonensis [2] = experiment: Antileishmanial activity against GFP tagged Leishmania amazonensis Josefa promastigote at 50 uM; assay type: functional
How it was run: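 Triplicate wells of 10⁵ GFP-transfected promastigotes in DMEM with 5% serum and 1% DMSO, with compound, held 72 h at 27 °C. Fluorescence intensity read on a plate fluorometer. Results given as percent inhibition, mean of triplicates with SD.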

[3] = test system: Peritoneal macrophage cell; experiment: Effect on nitric oxide production in mouse peritoneal macrophages at 50 uM after 48 hrs; assay type: functional
How it was run: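 Supernatants from mouse peritoneal macrophage cultures incubated 48 h with compound. Nitrite measured by a modified Griess method. IFN-gamma at 10 U/ml served as positive control. Triplicate means.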

[4] = Cytotoxicity against mouse peritoneal macrophages assessed as LDH release at 50 uM after 48 hrs; assay type: cell-based; details: peritoneal macrophage cell
How it was run: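 Uninfected adherent mouse peritoneal macrophages exposed to compound for 48 h at 37 °C. LDH released into the medium measured with a commercial kit. 2% Triton X-100 set maximum release and 1% DMSO set minimum. Triplicate means with SD.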

Leishmania amazonensis [5] = experiment: Antiamastigote activity against GFP tagged […] amastigote infected mouse peritoneal macrophages; assay type: functional, organism-based
How it was run: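 Mouse peritoneal macrophages (10⁶) infected 4 h at 37 °C with 5 × 10⁶ GFP-expressing L. amazonensis (Josefa) promastigotes, washed, then cultured 72 h with compound in 1% DMSO. Monolayer fluorescence read as parasite growth. Uninfected macrophages set maximum inhibition and untreated infected cells set minimum. IC50 obtained by linear regression.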

IC50 (Leishmania amazonensis [5]) [µM] | Compound | Activity (Leishmania amazonensis [1]) [%] | Activity (Leishmania amazonensis [2]) [%] | Activity [3] [µM] | Activity [4] [%]
 | C=C(C#N)C(O)c1ccc(C(F)(F)F)cc1 (stereo unspecified) | 86 | 62.8 | -4 | 36.3
 | C=C(C(=O)OC)C(O)c1ccc(C)cc1 (stereo unspecified) | 28.7 | 32.4 | -3.7 | 0
42.8 | C=C(C(=O)OC)C(O)c1ccc(C(F)(F)F)cc1 (stereo unspecified) | 89 | 67.6 | -3.5 | 36.2
 | C=C(C#N)C(O)c1ccccc1OC (stereo unspecified) | 14.7 | 30 | 0.4 | 6.1
49.3 | C=C(C#N)C(O)c1ccccc1 (stereo unspecified) | 48.1 | 42.2 | -1.6 | 0
 | C=C(C#N)C(O)c1ccc([N+](=O)[O-])cc1 (stereo unspecified) | 93.9 | 47 | 5 | 41.7
 | C=C(C#N)C(O)c1ccc2c(c1)OCO2 (stereo unspecified) | 9.1 | 25.5 | -2.1 | 0
 | C=C(C#N)C(OC(C)=O)c1ccc([N+](=O)[O-])cc1 (stereo unspecified) | 21.5 | 59.3 | 0 | 0
11.2 | C=C(C#N)C(O)c1ccc2ccccc2c1 (stereo unspecified) | 95.6 | 24 | -7.1 | 26.6
 | C=C(C#N)C(O)c1ccc(O)c(OC)c1 (stereo unspecified) | 19.7 | 6.6 | -2.3 | 0
12.5 | C=C(C#N)C(O)c1ccc(Br)cc1 (stereo unspecified) | 84.3 | 17.5 | 2.5 | 0
 | C=C(C(=O)OC)C(O)c1ccc(F)cc1 (stereo unspecified) | 33.6 | 32.4 | -4.8 | 0
 | pentostam | 35.3 | 0 | 0 | 
 | C=C(C#N)C(O)c1cc(OC)ccc1OC (stereo unspecified) | 35.3 | 22.3 | -4.9 | 0
 | C=C(C(=O)OC)C(O)c1ccccc1 (stereo unspecified) | 14.4 | 37.6 | -2.1 | 0
 | C=C(C(=O)OC)C(O)c1cccnc1 (stereo unspecified) | 8.9 | 39.6 | 0.1 | 13.2
 | C=C(C(=O)OC)C(O)c1ccc([N+](=O)[O-])cc1 (stereo unspecified) | 80.6 | 67.3 | -3.7 | 41.6

From ChEMBL document CHEMBL1144484, “High selective leishmanicidal activity of 3-hydroxy-2-methylene-3-(4-bromophenyl)propanenitrile and analogous compounds” (Eur J Med Chem, 2007)
